IMP-1 inh: inhibitors of Pseudomonas aeruginosa IMP-1 metallo-beta-lactamase; purified IMP-1, nitrocefin hydrolysis, epi-absorbance fluorescence; 290,000 tested, 0.45% active; inhibition, % at 5.6 µM;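 active = inhibition above the mean plus 3 SD of all compounds in the same screening run, cut at about 4.5% in these data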;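 note: 0% = IMP-1 with DMSO and 100% = DMSO wells lacking enzyme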
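Material – recombinant IMP-1 enzyme, purified · Amount – IMP-1 0.2 nM before substrate addition · Medium – HEPES buffer pH 7.1 with ZnSO4 and Brij 35 · Timing – 25 °C, 15 min preincubation, 25 min reaction · Measured by – plate fluorescence quenching by hydrolysis product, ex 480/em 530 nm · Read-out – percent enzyme inhibition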
697 NFkB inh: lowers PMA/ionomycin-induced NF-kB signal in 697 B cells; AID 435022; inhibition, % at 4 µM; 697 B-cell NF-kB luciferase reporter, 16 h; 330,000 tested, 0.33% active; in the data active = inhibition above about 35%
Mdm2-MdmX inh: disrupts the human Mdm2-MdmX interaction. O15151+Q00987. SaOS-2 split-luciferase Mdm2/MdmX complementation, luminescence. inhibition, % at 8 µM. 330,000 tested, 3% active. AID 485346;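 active = inhibition of at least 50% at 8 µM in the primary screen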
Target sequence (O15151 whole entry, looked up): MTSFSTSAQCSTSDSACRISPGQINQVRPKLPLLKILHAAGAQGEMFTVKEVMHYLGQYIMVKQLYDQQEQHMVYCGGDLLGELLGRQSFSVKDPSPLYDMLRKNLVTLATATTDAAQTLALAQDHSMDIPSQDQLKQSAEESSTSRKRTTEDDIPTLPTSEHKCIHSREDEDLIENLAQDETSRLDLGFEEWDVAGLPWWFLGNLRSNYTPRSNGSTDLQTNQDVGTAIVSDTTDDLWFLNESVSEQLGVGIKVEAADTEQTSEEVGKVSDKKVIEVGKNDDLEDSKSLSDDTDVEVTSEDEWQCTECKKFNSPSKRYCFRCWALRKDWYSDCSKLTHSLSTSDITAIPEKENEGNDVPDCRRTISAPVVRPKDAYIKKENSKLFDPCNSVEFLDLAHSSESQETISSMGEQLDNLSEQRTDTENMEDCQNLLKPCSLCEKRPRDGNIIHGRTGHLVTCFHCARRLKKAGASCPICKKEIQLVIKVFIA
Target sequence (Q00987 whole entry, looked up): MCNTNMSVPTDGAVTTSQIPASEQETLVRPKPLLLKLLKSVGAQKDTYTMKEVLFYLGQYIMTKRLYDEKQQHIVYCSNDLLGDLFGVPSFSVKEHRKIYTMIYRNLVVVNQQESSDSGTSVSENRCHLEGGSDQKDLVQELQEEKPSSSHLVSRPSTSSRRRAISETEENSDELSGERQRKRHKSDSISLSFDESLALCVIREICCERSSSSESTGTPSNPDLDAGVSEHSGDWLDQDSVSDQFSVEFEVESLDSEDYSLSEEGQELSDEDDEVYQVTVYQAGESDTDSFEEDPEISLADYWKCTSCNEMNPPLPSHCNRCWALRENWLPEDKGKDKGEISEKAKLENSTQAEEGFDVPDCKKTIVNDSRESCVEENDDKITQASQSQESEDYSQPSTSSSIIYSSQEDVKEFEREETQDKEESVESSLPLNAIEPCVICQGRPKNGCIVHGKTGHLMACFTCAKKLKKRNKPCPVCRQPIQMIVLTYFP
Jurkat NFkB inh: inhibitors of the PMA/ionomycin-induced NF-kB reporter in Jurkat cells | PMA/ionomycin-induced NF-kB luciferase reporter, luminescence | 330,000 tested, 0.53% active | inhibition, % at 4 µM; in the data active = inhibition above about 50%
VIM-2 inhibitor: inhibitors of Pseudomonas aeruginosa VIM-2 metallo-beta-lactamase; purified VIM-2, nitrocefin hydrolysis, epi-absorbance fluorescence; inhibition, % at 5.6 µM; 290,000 tested, 0.89% active;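 active = inhibition above the mean of all tested compounds plus 3 SD, cutoff set per screening run, cut at about 7.5% in these data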;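 note: red hydrolysis product quenches plate fluorescence so inhibitors raise well fluorescence; 0% = enzyme with DMSO and 100% = DMSO without enzyme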
aSyn 5UTR inh: MLPCN primary screen, SNCA 5' untranslated region; AID 1813; alpha-synuclein 5'UTR reporter, inhibitor activity; inhibition, % (tested at 7.5 µM); 300,000 tested, 0.82% active; in the data active = inhibition above about 60%; inconclusive = no clear call, values can overlap the other calls;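 note: H4 neuroglioblastoma cells stably carrying SNCA 5'UTR luciferase fusion; 0% = DMSO wells and 100% = positive control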
Jurkat NFkB conf: lowers PMA/ionomycin-induced NF-kB signal in Jurkat cells; shares compounds with Jurkat NFkB inh; Jurkat NF-kB luciferase, 16 h; inhibition, % at 4 µM; 2,700 tested, 27% active;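 active = inhibition reaching about 45% at 4 µM in either replicate, limit read from the data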;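 note: plate controls were PMA/ionomycin stimulated DMSO wells for no effect and unstimulated DMSO wells for full effect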
697 NFkB conf: inhibitors of the PMA/ionomycin-induced NF-kB reporter in 697 B cells, retest; 697 B-cell NF-kB luciferase, 16 h; inhibition, % at 4 µM; shares compounds with 697 NFkB inh; 2,000 tested, 35% active; AID 449746; in the data active = inhibition mostly above about 28%, no sharp cut-off; inactive = mostly below about 22%
Mdm2-MdmX conf: confirmation of human Mdm2/MdmX interaction inhibitors; shares compounds with Mdm2-MdmX inh; Mdm2-MdmX binding, luminescent assay; inhibition, % at 8 µM; 10,000 tested, 55% active; in the data active = inhibition above about 40%
FLuc counter: full-length luciferase inhibition in Mdm2/MdmX counter-screen; shares compounds with Mdm2-MdmX inh; inhibition, % at 8 µM; SaOS-2 full-length luciferase counterscreen, luminescence; 6,200 tested, 77% active; AID 504607;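 active = mean inhibition at 8 µM reaching about 37%, which flags the compound as non-specific, limit read from the data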;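 note: p53-null SaOS-2 cells with luciferase driven by a doxycycline-inducible promoter; compound on cells about two nights before reading with doxycycline added after day one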
* hit, by the source's call; i = inactive; ? = inconclusive; . = not tested or not shown. The list is not random: actives were taken first. Their share in the collection is about 4.7%.

SMILES | IMP-1 inh | 697 NFkB inh | Mdm2-MdmX inh | Jurkat NFkB inh | VIM-2 inhibitor | aSyn 5UTR inh | Jurkat NFkB conf | Mdm2-MdmX conf | FLuc counter | others
CC(=O)c1sc(NC(=O)c2ccc(C(C)(C)C)cc2)nc1C | -2.4 | -230.6 | -89.3 | -172.2 | -3.5 | -107.2 | -85.8 | . | .
O=C(N1CCN(c2ccccn2)CC1)N1c2ccccc2Sc2ccccc21 | -1.9 | -30.1 | 78.6* | 68.1* | -1.8 | 3.0 | 24.2 | 67.5* | 77.8*
COc1ccc(NC(=O)c2ccccc2NC(=O)c2cccs2)cc1 | -4.2 | 8.5 | 27.2 | -13.6 | -0.7 | 4.0 | . | . | .
N=c1ccn2c(n1)O[C@H]1[C@@H](CO)[C@H](O)O[C@H]12 | . | 69.5* | 69.5* | 53.5* | . | . | 61.2* | 61.2* | 43.0* | 697 NFkB conf=61.2*
CC(=O)c1c(C)[nH]c(C(=O)CSc2ncnc3sc(-c4ccccc4)cc23)c1C | -5.6 | -31.6 | 51.1* | 51.9* | -4.6 | -29.3 | 13.8 | 6.0 | .
Cc1ccsc1/C=N/Nc1nc2ccccc2s1 | -2.4 | -342.2 | -243.2 | -198.2 | -4.3 | -148.3 | -97.7 | . | . | 697 NFkB conf=-272.6
O=C(Nc1ccc(OC(F)F)c(Cl)c1)c1ccccn1 | -4.8 | -159.5 | -136.3 | -175.9 | -4.4 | -92.0 | -96.2 | . | .
C#CCOCCOCCOCCNc1nc(N2CCN(C(=O)CCCCCCCCCCNC(=O)[C@H](CCCCN)n3cc(C[C@@H](C)CC)nn3)CC2)nc(N2CCN(C(=O)CCCCCCCCCCNC(=O)[C@@H]([C@H](C)O)n3cc(C)nn3)CC2)n1 | . | -41.0 | 97.1* | 91.5* | . | . | 0.4 | 97.1* | 7.3
CCC(C(=O)Nc1cccc(S(=O)(=O)N(C)c2ccccc2)c1)c1ccccc1 (configuration not stated) | . | 4.1 | -3.0 | 0.6 | . | . | . | . | .
CCOc1ccc(-n2c(-c3ccc(OC)cc3)c[n+]3c2CCCCC3)cc1 | -1.7 | 56.8* | 55.6* | 73.0* | -2.1 | 19.6 | 58.2* | 47.4* | 45.7* | 697 NFkB conf=65.0*
COc1ccccc1/C=N/NC(=O)c1c(-c2ccccc2)noc1C | -2.1 | 4.5 | 4.8 | 4.8 | -4.2 | 14.9 | . | . | .
Cc1cc(N2CCN(C)CC2)ccc1NC(=O)c1c2c(nc3ccccc13)CCN(Cc1ccccc1)C2 | -3.0 | 10.5 | 100.3* | 76.6* | 0.5 | 91.6* | 10.8 | 99.5* | 52.0*
COc1ccc(NC(=O)c2nc[nH]c2C(=O)Nc2ccccc2C)cc1 | -4.3 | -22.8 | 58.5* | 52.8* | -2.5 | -29.2 | 11.5 | 54.0* | 48.5*
Cc1ccc(C(=O)c2cc([N+](=O)[O-])ccc2N2CCOCC2)cc1C | -1.1 | -75.4 | 51.4* | 66.2* | -0.4 | 16.8 | 51.1* | 61.5* | 60.4*
COc1ccccc1N=C1SC(C(=O)Nc2cccc(Cl)c2Cl)C(N)=C1C(N)=O (configuration not stated) | -2.2 | -16.5 | 56.0* | 57.8* | -3.4 | 8.1 | 0.2 | 52.0* | 66.8*
COC(=O)C1=C(C)N(Cc2ccccc2)C(=NCc2cc(OC)c(OC)c(OC)c2)N[C@H]1c1ccccc1 | -2.8 | 5.4 | 30.5 | 2.5 | -0.4 | 11.3 | . | . | .
CCn1c2ccccc2c2cc(NC(=O)CNCc3ccccc3OC)ccc21 | -3.1 | -4.7 | 57.2* | 53.3* | -2.6 | -15.6 | 24.1 | 56.0* | 81.2*
COc1ccccc1-c1cc(C(=O)Nc2cc(C)nn2-c2ccccc2)no1 | 4.0 | -50.5 | 57.0* | 60.5* | -5.5 | 0.5 | 32.4 | 61.5* | 45.5*
Cc1ccc(C(=O)c2cc([N+](=O)[O-])ccc2N2CCCCC2)cc1C | -0.7 | -33.5 | 63.9* | 63.2* | -3.1 | 56.4 | 41.6 | 57.8* | 60.4*
C/C(=N/N=C/c1ccc(N(C)C)cc1)c1ccccc1 | -0.4 | -273.8 | -82.4 | -163.4 | -0.7 | -159.6 | 0.6 | . | . | 697 NFkB conf=-48.5
COc1ccc(-c2c[n+]3c(n2-c2ccc(C)cc2)CCCCC3)cc1 | -2.4 | 51.0* | 61.7* | 79.3* | 0.0 | 0.6 | 60.9* | 40.1* | 48.9* | 697 NFkB conf=65.2*
COc1cccc(-c2noc(-c3cccs3)n2)c1 | -0.9 | -248.6 | -189.1 | -151.6 | -2.7 | -75.2 | -123.0 | . | .
CC(=O)c1c(C(C)=O)c(C)n(Cc2ccccc2)c1C | -1.9 | -1.3 | -0.5 | 12.5 | -2.4 | -0.9 | . | . | .
CCC(=NCCc1c(C)[nH]c2ccc(C)cc12)C1=C(O)CC(c2ccccc2)CC1=O (configuration not stated) | -3.0 | -22.4 | 66.9* | 63.9* | -1.2 | 104.0* | 9.6 | 61.0* | 70.3*
CC(=Nc1ccc(C)cc1C)c1sc2ccccc2c1O | 0.1 | -172.6 | -149.0 | -202.5 | -0.3 | -58.0 | -39.6 | . | .
SMILES | IMP-1 inh | 697 NFkB inh | Mdm2-MdmX inh | Jurkat NFkB inh | VIM-2 inhibitor | aSyn 5UTR inh | Jurkat NFkB conf | Mdm2-MdmX conf | FLuc counter | others
CCCCCCCCCn1c2c(c(=N)c3c1CCC3)CCCC2 | -2.6 | 57.6* | 98.0* | 97.4* | -2.0 | 90.1* | 80.7* | 95.5* | 9.4 | 697 NFkB conf=-12.8
CCCCCC(=O)NC(=S)Nc1ccc(N2CCOCC2)cc1 | -2.8 | 2.7 | 21.8 | -12.5 | -1.2 | -18.7 | . | . | .
c1ccc(-c2csc(Nc3ccccn3)n2)cc1 | -3.8 | -268.2 | -212.5 | -158.6 | -2.1 | -107.3 | -74.1 | . | . | 697 NFkB conf=-252.9
CCOC(=O)c1sc2nc(-c3ccccc3)ccc2c1N | -2.4 | -335.9 | -135.3 | -296.0 | -1.0 | -23.0 | -79.5 | . | . | 697 NFkB conf=-187.8
COc1cccc(N2CCN(C(=O)c3[nH]c(C)c(C(C)=O)c3C)CC2)c1 | -3.6 | -34.7 | 53.8* | 55.0* | -4.5 | -2.2 | 10.9 | 68.2* | 41.8*
O/C(=C\c1ccc2ccccc2n1)c1ccc(O)cc1O | 0.2 | -185.8 | -237.5 | -170.0 | 0.8 | -28.8 | -15.3 | . | .
Cc1ccc(Nc2nc3ccccc3s2)cc1 | -0.8 | -287.6 | -268.4 | -152.6 | 1.3 | -170.8 | -123.6 | . | . | 697 NFkB conf=-265.4
CCC1CCc2sc(C(=O)NCC(c3ccc(OC)cc3)N3CCOCC3)cc2C1 (configuration not stated) | . | -7.9 | 23.1 | 7.5 | . | . | . | . | .
Nc1nnnn1/N=C/C(Br)=C/c1ccccc1 | -0.5 | -60.9 | 100.4* | 57.5* | 0.3 | -250.6 | 16.2 | 92.8* | 50.0*
Cc1ccc(C(=O)c2cc([N+](=O)[O-])ccc2N2CCOCC2)c(C)c1 | -2.7 | 21.6 | 67.0* | 55.0* | -6.2 | 97.7* | 49.9* | 57.8* | 97.1*
COc1ccccc1N1CCN(C(=O)c2ccc(-c3ccc(Cl)cc3)o2)CC1 | . | -47.6 | 56.5* | 62.9* | . | . | 52.7* | 55.6* | 59.2*
O[C@@H]1[C@@H](O)C=C2CCN3Cc4cc5c(cc4[C@H]1C23)OCO5 (some centres not stated) | . | -289.3 | 83.6* | 96.4* | . | . | 89.3* | 75.6* | 101.3* | 697 NFkB conf=-229.2

From PubChem
